According to ChEMBL document CHEMBL1795205, “The new 5- or 6-azapyrimidine and cyanuric acid derivatives of l-ascorbic acid bearing the free C-5 hydroxy or C-4 amino group at the ethylenic spacer: CD-spectral absolute configuration determination and biological activity evaluations” (Eur J Med Chem, 2011):

These compounds were tested on HeLa (assay: Induction of cell cycle arrest in human HeLa cells assessed as accumulation at S phase at 5 uM after 48 hrs by flow cytometry relative to control). Settings: not given.
Format: functional
How it was run: (§1)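 Cells were seeded at 3×10⁵ per well in 6-well plates and treated after overnight incubation for 24 and 48 h. They were trypsinized, washed three times in PBS, fixed in cold ethanol and stored at −20 °C. Pellets were washed twice in PBS and treated with RNase A at 37 °C for 15 min, then stained with PI for 30 min in the dark. DNA content was measured by flow cytometry.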

SMILES | Activity [%]
O=C1O/C(=C\Cn2ccc(NC(=O)c3ccccc3)nc2=O)C(OCc2ccccc2)=C1OCc1ccccc1 | 36.5

Each compound was assayed on HeLa (assay: Cytostatic activity against human HeLa cells assessed as inhibition of cell proliferation after 72 hrs by MTT assay). Settings: not given.
Format: functional, cell-based
How it was run: (§2)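 Monolayer cells grown in DMEM with 10% FBS were seeded on day 0 at 3000–6000 cells/well, set by each line's doubling time. Agents were added the next step in five 10-fold dilutions (0.01–100) for 72 h, with DMSO ≤0.1% and a solvent control. MTT absorbance was converted to percentage growth versus untreated wells on the same plate. Where all PGs exceeded 50, the top concentration was reported as ">". ANOVA/Tukey, p<0.05.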

IC50 [µM] | SMILES
7.2 | O=C1O/C(=C\Cn2ccc(NC(=O)c3ccccc3)nc2=O)C(OCc2ccccc2)=C1OCc1ccccc1

These compounds were tested on MCF7 (assay: Induction of cell cycle arrest in human MCF7 cells assessed as accumulation at G1 phase at 10 uM after 24 hrs by flow cytometry (reference value: 50.7 +/- 3.1%)). Settings: not given.
Format: functional
How it was run: as §1

SMILES | Activity [%]
O=C1O/C(=C\Cn2ccc(NC(=O)c3ccccc3)nc2=O)C(OCc2ccccc2)=C1OCc1ccccc1 | 54.3

Each compound was assayed on HeLa (assay: Induction of cell cycle arrest in human HeLa cells assessed as accumulation at G1 phase at 10 uM after 48 hrs by flow cytometry (reference value: 56.1 +/- 0.1%)). Settings: not given.
Format: functional
How it was run: as §1

SMILES | Activity [%]
O=C1O/C(=C\Cn2ccc(NC(=O)c3ccccc3)nc2=O)C(OCc2ccccc2)=C1OCc1ccccc1 | 52.3

What follows are compounds tested on MCF7 (assay: Induction of cell cycle arrest in human MCF7 cells assessed as accumulation at S phase at 10 uM after 24 hrs by flow cytometry (reference value: 33.4 +/- 0.4%)). Settings: not given.
Format: functional
How it was run: as §1

SMILES | Activity [%]
O=C1O/C(=C\Cn2ccc(NC(=O)c3ccccc3)nc2=O)C(OCc2ccccc2)=C1OCc1ccccc1 | 39.2

What follows are compounds tested on MCF7 (assay: Induction of cell cycle arrest in human MCF7 cells assessed as accumulation at G2/M phase at 10 uM after 24 hrs by flow cytometry (reference value: 15.9 +/- 2.7%)). Settings: not given.
Format: functional
How it was run: as §1

SMILES | Activity [%]
O=C1O/C(=C\Cn2ccc(NC(=O)c3ccccc3)nc2=O)C(OCc2ccccc2)=C1OCc1ccccc1 | 6.54

These compounds were tested on HeLa (assay: Induction of cell cycle arrest in human HeLa cells assessed as accumulation at G2/M phase at 5 uM after 24 hrs by flow cytometry relative to control). Settings: not given.
Format: functional
How it was run: as §1

SMILES | Activity [%]
O=C1O/C(=C\Cn2ccc(NC(=O)c3ccccc3)nc2=O)C(OCc2ccccc2)=C1OCc1ccccc1 | 13.1

The compounds below were run on HeLa (assay: Induction of cell cycle arrest in human HeLa cells assessed as accumulation at S phase at 5 uM after 24 hrs by flow cytometry relative to control). Settings: not given.
Format: functional
How it was run: as §1

SMILES | Activity [%]
O=C1O/C(=C\Cn2ccc(NC(=O)c3ccccc3)nc2=O)C(OCc2ccccc2)=C1OCc1ccccc1 | 39.9

Each compound was assayed on MIA PaCa-2 (assay: Cytostatic activity against human MIAPaCa2 cells assessed as inhibition of cell proliferation after 72 hrs by MTT assay). Settings: MIA PaCa-2, 72 h.
Format: functional, cell-based
How it was run: as §2

IC50 [µM] | SMILES
24.2 | O=C1O/C(=C\Cn2ccc(NC(=O)c3ccccc3)nc2=O)C(OCc2ccccc2)=C1OCc1ccccc1

Each compound was assayed on HepG2 (assay: Cytostatic activity against human HepG2 cells assessed as inhibition of cell proliferation after 72 hrs by MTT assay). Settings: HepG2, 72 h.
Format: functional, cell-based
How it was run: as §2

IC50 [µM] | SMILES
1.98 | O=C1O/C(=C\Cn2ccc(NC(=O)c3ccccc3)nc2=O)C(OCc2ccccc2)=C1OCc1ccccc1

The compounds below were run on MCF7 (assay: Induction of cell cycle arrest in human MCF7 cells assessed as accumulation at S phase at 5 uM after 24 hrs by flow cytometry (reference value: 33.4 +/- 0.4%)). Settings: not given.
Format: functional
How it was run: as §1

SMILES | Activity [%]
O=C1O/C(=C\Cn2ccc(NC(=O)c3ccccc3)nc2=O)C(OCc2ccccc2)=C1OCc1ccccc1 | 28.3

What follows are compounds tested on WI-38 (assay: Cytotoxicity against human WI38 cells assessed as inhibition of cell proliferation after 72 hrs by MTT assay). Settings: WI-38, 72 h.
Format: cell-based
How it was run: as §2

SMILES | IC50 [µM]
O=C1O/C(=C\Cn2ccc(NC(=O)c3ccccc3)nc2=O)C(OCc2ccccc2)=C1OCc1ccccc1 | 8.49

Each compound was assayed on MCF7 (assay: Induction of cell cycle arrest in human MCF7 cells assessed as accumulation at G1 phase at 5 uM after 24 hrs by flow cytometry (reference value: 50.7 +/- 3.1%)). Settings: not given.
Format: functional
How it was run: as §1

SMILES | Activity [%]
O=C1O/C(=C\Cn2ccc(NC(=O)c3ccccc3)nc2=O)C(OCc2ccccc2)=C1OCc1ccccc1 | 57.9

These compounds were tested on MCF7 (assay: Induction of cell cycle arrest in human MCF7 cells assessed as accumulation at S phase at 10 uM after 48 hrs by flow cytometry (reference value: 40.9 +/- 5.7%)). Settings: not given.
Format: functional
How it was run: as §1

SMILES | Activity [%]
O=C1O/C(=C\Cn2ccc(NC(=O)c3ccccc3)nc2=O)C(OCc2ccccc2)=C1OCc1ccccc1 | 38

What follows are compounds tested on HeLa (assay: Induction of cell cycle arrest in human HeLa cells assessed as accumulation at G2/M phase at 10 uM after 48 hrs by flow cytometry (reference value: 3.25 +/- 0.1%)). Settings: not given.
Format: functional
How it was run: as §1

SMILES | Activity [%]
O=C1O/C(=C\Cn2ccc(NC(=O)c3ccccc3)nc2=O)C(OCc2ccccc2)=C1OCc1ccccc1 | 8.3

The compounds below were run on HeLa (assay: Induction of cell cycle arrest in human HeLa cells assessed as accumulation at subG1 phase at 5 uM after 48 hrs by flow cytometry relative to control). Settings: not given.
Format: functional
How it was run: as §1

SMILES | Activity [%]
O=C1O/C(=C\Cn2ccc(NC(=O)c3ccccc3)nc2=O)C(OCc2ccccc2)=C1OCc1ccccc1 | 0.27

Each compound was assayed on MCF7 (assay: Induction of cell cycle arrest in human MCF7 cells assessed as accumulation at G2/M phase at 5 uM after 24 hrs by flow cytometry (reference value: 15.9 +/- 2.7%)). Settings: not given.
Format: functional
How it was run: as §1

SMILES | Activity [%]
O=C1O/C(=C\Cn2ccc(NC(=O)c3ccccc3)nc2=O)C(OCc2ccccc2)=C1OCc1ccccc1 | 13.8

The compounds below were run on HeLa (assay: Induction of cell cycle arrest in human HeLa cells assessed as accumulation at G1 phase at 10 uM after 24 hrs by flow cytometry (reference value: 44.8 +/- 11.2%)). Settings: not given.
Format: functional
How it was run: as §1

SMILES | Activity [%]
O=C1O/C(=C\Cn2ccc(NC(=O)c3ccccc3)nc2=O)C(OCc2ccccc2)=C1OCc1ccccc1 | 37.9

What follows are compounds tested on MCF7 (assay: Induction of cell cycle arrest in human MCF7 cells assessed as accumulation at subG1 phase at 5 uM after 24 hrs by flow cytometry (reference value: 0.68 +/- 0.4%)). Settings: not given.
Format: functional
How it was run: as §1

SMILES | Activity [%]
O=C1O/C(=C\Cn2ccc(NC(=O)c3ccccc3)nc2=O)C(OCc2ccccc2)=C1OCc1ccccc1 | 0.42
